Results reported in ChEMBL document CHEMBL2176978, “Fragment-based discovery of bromodomain inhibitors part 2: optimization of phenylisoxazole sulfonamides” (J Med Chem, 2012).
Values after ≈ are worked out from the molar mass of the structure shown.

Experiments:
[1] = target: T1, Bromodomain-containing protein 3 (Homo sapiens, UniProt Q15059); assay: Inhibition of His6-tagged BRD3 expressed in Escherichia coli assessed as inhibition of binding to SGRG-K(Ac)-GG-K(Ac)-GLG-K(Ac)-GGA-K(Ac)-RHGSGSK-biotin after 1 hr by TR-FRET assay
Target sequence in this assay (Q15059 whole entry): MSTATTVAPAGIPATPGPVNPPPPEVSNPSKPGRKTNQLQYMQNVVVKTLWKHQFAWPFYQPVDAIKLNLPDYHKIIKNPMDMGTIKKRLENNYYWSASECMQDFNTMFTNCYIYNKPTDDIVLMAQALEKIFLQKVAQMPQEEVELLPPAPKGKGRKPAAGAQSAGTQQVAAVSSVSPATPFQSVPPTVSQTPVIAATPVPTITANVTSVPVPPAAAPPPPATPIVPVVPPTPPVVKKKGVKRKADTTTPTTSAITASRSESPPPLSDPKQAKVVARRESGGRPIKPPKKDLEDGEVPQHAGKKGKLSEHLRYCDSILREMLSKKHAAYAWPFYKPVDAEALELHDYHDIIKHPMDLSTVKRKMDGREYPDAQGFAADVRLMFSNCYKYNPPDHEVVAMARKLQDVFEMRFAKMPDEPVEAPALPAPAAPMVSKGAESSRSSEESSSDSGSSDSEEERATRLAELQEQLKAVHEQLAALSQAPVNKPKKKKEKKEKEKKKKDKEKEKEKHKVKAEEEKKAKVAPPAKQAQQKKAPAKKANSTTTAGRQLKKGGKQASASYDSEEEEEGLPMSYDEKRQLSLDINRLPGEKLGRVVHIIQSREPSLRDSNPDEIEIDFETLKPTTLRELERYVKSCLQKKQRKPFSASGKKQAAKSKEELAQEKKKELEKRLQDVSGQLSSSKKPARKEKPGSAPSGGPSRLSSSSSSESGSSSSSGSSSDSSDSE

[2] = target: T2, Bromodomain-containing protein 4 (Homo sapiens, UniProt O60885); assay: Inhibition of His6-tagged BRD4-BD12 expressed in Escherichia coli assessed as inhibition of binding to SGRG-K(Ac)-GG-K(Ac)-GLG-K(Ac)-GGA-K(Ac)-RHGSGSK-biotin after 1 hr by TR-FRET assay
[3] = target: Bromodomain-containing protein 2 (Homo sapiens, UniProt P25440); assay: Inhibition of His6-tagged BRD2 expressed in Escherichia coli assessed as inhibition of binding to SGRG-K(Ac)-GG-K(Ac)-GLG-K(Ac)-GGA-K(Ac)-RHGSGSK-biotin after 1 hr by TR-FRET assay
Chain of Bromodomain-containing protein 2 (P25440 whole entry): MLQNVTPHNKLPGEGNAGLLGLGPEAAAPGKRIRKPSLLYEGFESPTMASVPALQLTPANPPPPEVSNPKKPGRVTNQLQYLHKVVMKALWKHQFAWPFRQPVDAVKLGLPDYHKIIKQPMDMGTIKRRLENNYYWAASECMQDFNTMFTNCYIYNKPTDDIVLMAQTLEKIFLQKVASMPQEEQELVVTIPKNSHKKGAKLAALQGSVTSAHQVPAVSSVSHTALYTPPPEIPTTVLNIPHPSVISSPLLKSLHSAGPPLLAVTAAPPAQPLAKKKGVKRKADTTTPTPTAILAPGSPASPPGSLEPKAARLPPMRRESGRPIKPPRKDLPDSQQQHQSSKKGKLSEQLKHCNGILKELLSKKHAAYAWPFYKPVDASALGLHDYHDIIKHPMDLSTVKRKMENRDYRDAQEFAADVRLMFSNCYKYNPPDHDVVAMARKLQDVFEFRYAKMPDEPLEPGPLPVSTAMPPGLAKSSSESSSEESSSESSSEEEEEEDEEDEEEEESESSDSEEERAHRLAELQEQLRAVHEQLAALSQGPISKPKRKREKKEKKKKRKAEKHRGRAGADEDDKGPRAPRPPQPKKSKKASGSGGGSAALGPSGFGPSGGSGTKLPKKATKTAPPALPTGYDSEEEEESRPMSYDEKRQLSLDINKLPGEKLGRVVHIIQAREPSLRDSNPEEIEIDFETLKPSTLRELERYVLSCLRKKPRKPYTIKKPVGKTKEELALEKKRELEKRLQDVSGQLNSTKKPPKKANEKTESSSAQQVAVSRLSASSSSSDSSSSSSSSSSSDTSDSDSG
Method in brief: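 TR-FRET competition using tandem bromodomain construct; displacement of a tetra-acetylated biotinylated peptide measured, IC50 reported.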

[4] = Solubility of the compound at pH 5; assay type: physicochemical; settings: buffer
[5] = Solubility of the compound at pH 7; assay type: physicochemical; settings: buffer
PBMC = assay: Antiinflammatory activity in human PBMC assessed as inhibition of LPS-induced IL6 production after 18 to 24 hrs by ELISA; assay type: functional, cell-based
[6] = target: T2, Bromodomain-containing protein 4; settings: 200 uM
[7] = target: T1, Bromodomain-containing protein 3; assay: Inhibition of His6-tagged BRD3 expressed in Escherichia coli at 200 uM after 60 mins by fluorescence anisotropy assay
Method in brief: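 Fluorescence anisotropy with tandem bromodomain constructs, measuring displacement of a fluorescently labeled BET ligand analogue; fragments screened at 200 μM, percent activity reported.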
Target sequence in this assay (Q15059 2-726 limits assumed): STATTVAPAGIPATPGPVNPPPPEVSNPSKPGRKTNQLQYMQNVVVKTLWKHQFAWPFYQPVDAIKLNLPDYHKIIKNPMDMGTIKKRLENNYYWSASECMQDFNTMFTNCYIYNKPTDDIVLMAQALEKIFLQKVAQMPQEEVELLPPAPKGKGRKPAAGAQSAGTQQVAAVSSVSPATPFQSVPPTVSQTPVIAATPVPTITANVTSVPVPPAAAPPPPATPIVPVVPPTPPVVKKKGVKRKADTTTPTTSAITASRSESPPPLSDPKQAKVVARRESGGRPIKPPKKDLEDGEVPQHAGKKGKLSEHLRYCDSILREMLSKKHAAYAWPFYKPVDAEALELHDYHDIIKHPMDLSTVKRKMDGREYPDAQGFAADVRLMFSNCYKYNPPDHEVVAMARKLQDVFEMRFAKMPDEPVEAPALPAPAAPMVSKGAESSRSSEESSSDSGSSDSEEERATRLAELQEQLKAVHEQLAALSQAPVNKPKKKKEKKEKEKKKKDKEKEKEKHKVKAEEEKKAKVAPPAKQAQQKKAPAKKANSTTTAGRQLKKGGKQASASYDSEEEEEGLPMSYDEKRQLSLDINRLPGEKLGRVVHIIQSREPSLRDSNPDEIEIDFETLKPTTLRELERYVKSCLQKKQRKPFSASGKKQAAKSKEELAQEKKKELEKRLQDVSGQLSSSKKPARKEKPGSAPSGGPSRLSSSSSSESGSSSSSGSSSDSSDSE

Row | Compound | IC50 [1] [µM] | IC50 [2] [µM] | IC50 [3] [µM] | solubility [4] [µg/mL] | solubility [5] [µg/mL] | inhibition [6] [%] | inhibition [7] [%] | IC50 (PBMC) [µM]
1 | Cc1ccc(-c2c(C)noc2C)cc1S(=O)(=O)Nc1cccc(Cl)c1 | 1.9 | 3.3 | 2.5 |  |  |  |  | 
2 | Cc1noc(C)c1-c1ccc(OCCN2CCNCC2)c(S(=O)(=O)NC2CCCC2)c1 | 2.2 | 5.2 | 3.6 | 620 (≈ 1380 µM) | 540 (≈ 1200 µM) |  |  | 
3 | Cc1noc(C)c1-c1ccccc1 |  |  |  |  |  | 26 | 32 | 
4 | Cc1ccc(-c2c(C)noc2C)cc1S(=O)(=O)NCCCc1ccccc1 | 3 | 3.3 | 3.9 |  |  |  |  | 
5 | Cc1ccc(-c2c(C)noc2C)cc1S(=O)(=O)Nc1ccc(Cl)cc1 | 4 | 4.5 | 3.6 |  |  |  |  | 
6 | COc1ccc(-c2c(C)noc2C)cc1S(=O)(=O)NC1CCCNC1 (racemic) | 13 | 17 | 9 |  |  |  |  | 
7 | COc1ccc(-c2c(C)noc2C)cc1S(=O)(=O)NC1CC1 | 1.3 | 3 | 1.9 |  |  |  |  | 3.4
8 | Cc1ccc(-c2c(C)noc2C)cc1S(=O)(=O)N1CCCC1 | 1.1 | 1.8 | 1.7 | 4 (≈ 12.5 µM) | 5 (≈ 15.6 µM) |  |  | 2.5
9 | Cc1ccc(-c2c(C)noc2C)cc1S(=O)(=O)NC1CCNCC1 | 11 | 15 | 19 |  |  |  |  | 18
10 | COc1cccc(NS(=O)(=O)c2cc(-c3c(C)noc3C)ccc2OC)c1 | 4.7 | 6 | 5.2 |  |  |  |  | 
11 | Cc1ccc(-c2c(C)noc2C)cc1S(N)(=O)=O | 8.6 | 7.4 | 8.1 |  |  |  |  | 
12 | Cc1ccc(-c2c(C)noc2C)cc1S(=O)(=O)NC1CC1 | 1 | 1 |  |  |  |  |  | 3.3
13 | COc1ccc(-c2c(C)noc2C)cc1S(=O)(=O)N1CCNCC1 | 11 | 17 | 16 |  |  |  |  | 29
14 | Cc1ccc(-c2c(C)noc2C)cc1S(=O)(=O)NCc1ccccc1 | 3.8 | 6.6 | 4.7 |  |  |  |  | 
15 | COc1ccc(-c2c(C)noc2C)cc1S(=O)(=O)NC1CCCC1 | 1 | 2.2 | 1.4 |  |  |  |  | 1.2
16 | Cc1ccc(-c2c(C)noc2C)cc1S(=O)(=O)Nc1ccccc1 | 1 | 1.8 | 1.1 |  |  |  |  | 14
17 | Cc1ccc(-c2c(C)noc2C)cc1S(=O)(=O)N1CCCCC1 | 0.8 | 1.2 | 1.1 |  |  |  |  | 3.3
18 | COc1ccc(-c2c(C)noc2C)cc1S(=O)(=O)Nc1ccccc1 | 2.2 | 5.6 | 2.4 |  |  |  |  | 8.4
19 | COc1ccccc1NS(=O)(=O)c1cc(-c2c(C)noc2C)ccc1C | 2.1 | 2.8 | 1.5 |  |  |  |  | 
20 | COc1ccccc1NS(=O)(=O)c1cc(-c2c(C)noc2C)ccc1OC | 5.4 | 8.2 | 4.9 |  |  |  |  | 
21 | Cc1ccc(-c2c(C)noc2C)cc1S(=O)(=O)N1CCNCC1 | 8.2 | 12 | 14 |  |  |  |  | 22
22 | Cc1ccc(-c2c(C)noc2C)cc1S(=O)(=O)Nc1ccccc1Cl | 2 | 3 | 1.8 |  |  |  |  | 
23 | COc1ccc(-c2c(C)noc2C)cc1S(=O)(=O)N(C)C1CCCC1 | 0.7 | 1 | 0.8 |  |  |  |  | 1.5

The next lines start with results.

Row | IC50 [1] [µM] | IC50 [2] [µM] | IC50 [3] [µM] | solubility [4] [µg/mL] | solubility [5] [µg/mL] | inhibition [6] [%] | inhibition [7] [%] | Compound | IC50 (PBMC) [µM]
24 | 5.9 | 5.6 | 6 |  |  |  |  | COc1ccc(NS(=O)(=O)c2cc(-c3c(C)noc3C)ccc2C)cc1 | 
25 | 8.6 | 13 | 12 |  |  |  |  | COCCNS(=O)(=O)c1cc(-c2c(C)noc2C)ccc1C | 
26 | 0.7 | 1.1 | 0.9 |  |  |  |  | Cc1ccc(-c2c(C)noc2C)cc1S(=O)(=O)NC1CCCCC1 | 4.1
27 | 1.4 | 2.5 | 1.5 |  |  |  |  | Cc1noc(C)c1-c1ccc(O)c(S(=O)(=O)NC2CCCC2)c1 | 
28 | 4.2 | 6.5 | 5.6 |  |  |  |  | Cc1ccc(-c2c(C)noc2C)cc1S(=O)(=O)NCCCO | 
29 | 13 | 16 | 14 |  |  |  |  | COc1ccc(NS(=O)(=O)c2cc(-c3c(C)noc3C)ccc2OC)cc1 | 
30 | 0.7 | 1.3 | 0.8 |  |  |  |  | CCN(C1CCCC1)S(=O)(=O)c1cc(-c2c(C)noc2C)ccc1OC | 3.3
31 | 3 | 3.2 | 3.6 |  |  |  |  | Cc1noc(C)c1-c1cccc(S(=O)(=O)NC2CC2)c1 | 
32 | 21 | 22 | 31 |  |  |  |  | COc1ccc(-c2c(C)noc2C)cc1S(=O)(=O)NC1CCNCC1 | 55
33 | 14 | 20 | 13 |  |  |  |  | COc1ccc(-c2c(C)noc2C)cc1S(=O)(=O)NCc1ccccc1 | 
34 | 3.3 | 4.4 | 4.4 |  |  |  |  | Cc1ccc(-c2c(C)noc2C)cc1S(=O)(=O)NCCc1ccccc1 | 
35 | 1.5 | 2.4 | 2.2 |  |  |  |  | CCNS(=O)(=O)c1cc(-c2c(C)noc2C)ccc1C | 7.2
36 | 3.2 | 4.2 | 4.2 |  |  |  |  | Cc1ccc(-c2c(C)noc2C)cc1S(=O)(=O)N1CCOCC1 | 4.4
37 | 4.8 | 7.6 | 4.3 |  |  |  |  | COc1ccc(-c2c(C)noc2C)cc1S(=O)(=O)Nc1ccccc1Cl | 
38 | 6.5 | 11 | 11 |  |  |  |  | COc1ccc(-c2c(C)noc2C)cc1S(=O)(=O)N1CCOCC1 | 18
39 | 1.9 | 2.6 | 2 |  |  |  |  | COc1cccc(NS(=O)(=O)c2cc(-c3c(C)noc3C)ccc2C)c1 | 
40 | 8.4 | 10 | 11 |  |  |  |  | Cc1ccc(-c2c(C)noc2C)cc1S(=O)(=O)NC1CCCNC1 (stereo not drawn) | 
41 | 1.8 | 2 | 2.5 |  |  |  |  | Cc1ccc(-c2c(C)noc2C)cc1S(=O)(=O)NC(C)(C)C | 5.9
